# From PubChem
# M18AAP inhibitor – PfM18AAP inhibitors, malaria aminopeptidase, primary screen, biochemical, QFRET, recombinant enzyme; H-Glu-NHMec fluorogenic cleavage; inhibition, % at 7.35 µM; actives 1.2% (n = 290,000);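 active = inhibition above the campaign mean inhibition over all tested compounds plus 3 SD, cut at about 28% in these data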;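 note: 0% = plate median of test compound wells and 100% = 2 mM ZnCl2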
# ALR inh – inhibitors of human ALR sulfhydryl oxidase, primary screen, biochemical, H2O2 detection, HRP-luminol luminescence, single point; FAD-linked sulfhydryl oxidase ALR (Homo sapiens), P55789; purified ALR, DTT oxidation; inhibition, % (test concentration not listed); actives 3.8% (n = 290,000); AID 485317, 2010;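 active = mean replicate inhibition above about 79%, with every replicate also reaching it, limit read from the data; inconclusive = only one of the two criteria met; inactive = mean below limit and not every replicate reaching it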
# Target sequence (P55789 whole entry, looked up): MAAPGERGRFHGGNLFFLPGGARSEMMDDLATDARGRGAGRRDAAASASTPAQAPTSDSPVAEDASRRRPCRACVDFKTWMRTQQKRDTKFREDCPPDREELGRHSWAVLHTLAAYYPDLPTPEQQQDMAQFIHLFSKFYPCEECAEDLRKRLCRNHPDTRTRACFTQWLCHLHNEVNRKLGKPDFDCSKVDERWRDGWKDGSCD
# Rtt109 Vps75 – inhibitors of C. albicans Rtt109/Vps75 HAT, primary screen, biochemical, ThioGlo CoA-SH fluorescence, plate reader; Histone acetyltransferase RTT109 (Candida albicans (strain SC5314 / ATCC MYA-2876)), …; purified Rtt109/Vps75, 4 h; inhibition, % at 34.9 µM; actives 0.16% (n = 330,000);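 active = inhibition of at least 50% in every replicate; inconclusive = best replicate reaches 50% inhibition but some replicates fall short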
# Target sequence (Q5AAJ8 whole entry, looked up): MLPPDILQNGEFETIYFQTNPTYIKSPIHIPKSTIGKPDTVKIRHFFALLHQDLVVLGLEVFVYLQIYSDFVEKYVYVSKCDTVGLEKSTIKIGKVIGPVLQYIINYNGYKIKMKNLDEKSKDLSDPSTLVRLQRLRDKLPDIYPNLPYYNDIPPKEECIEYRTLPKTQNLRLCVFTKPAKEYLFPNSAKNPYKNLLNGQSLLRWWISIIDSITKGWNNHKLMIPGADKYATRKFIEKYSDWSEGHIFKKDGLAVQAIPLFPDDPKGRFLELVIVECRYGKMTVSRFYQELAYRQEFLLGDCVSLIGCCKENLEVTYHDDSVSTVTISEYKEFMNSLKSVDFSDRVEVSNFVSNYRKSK
# UCH37 DUB inh – inhibitors of human UCH37 deubiquitinase, primary screen, biochemical, Ub-AMC cleavage, fluorescence | Ubiquitin carboxyl-terminal hydrolase isozyme L5 (Homo sapiens), Q9Y5K5 | purified proteasome/UCH37 | inhibition, % (test concentration not listed) | actives 0.33% (n = 330,000) | AID 588478, 2011;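 active = mean inhibition over replicate wells above about 20%, limit read from the data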;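 note: 0% = compound-free wells with enzyme and 100% = wells lacking proteasome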
#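 assay system = human UCH37 enzyme supplied as purified proteasome complex | amount = proteasome at 0.15 nM in the dispensed enzyme solution | schedule = 30 min compound-proteasome preincubation then 25 min substrate reaction, room temperature | measured by = fluorescence, ex 355 nm, em 460 nm | benchmarks = no-proteasome wells (full inhibition) and compound-free wells (no inhibition)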
# HDAC3 inh – HDAC3 deacetylase inhibitors, primary screen, biochemical, fluorescence, cell-free homogeneous. Histone deacetylase 3 (Homo sapiens), O15379. recombinant HDAC3, fluorogenic peptide/trypsin coupled. inhibition, % at 8.3 µM. actives 0.15% (n = 320,000). AID 2718, 2010; in the data active = inhibition above about 26%, passing the limit was not always enough; inconclusive = no clear call, values can overlap the other calls
# FAS-TE inh – FAS thioesterase domain inhibitors, primary screen, biochemical, fluorescence intensity, uHTS; recombinant FAS-TE, OMFH fluorogenic substrate, fluorescence endpoint; inhibition, % at 15 µM; actives 0.67% (n = 360,000); Fatty acid synthase (Homo sapiens), P49327; AID 602261, 2012;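 active = compounds whose normalised, plate-corrected inhibition of enzyme fluorescence in the single-dose primary screen is 50% or more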;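 note: 0% = DMSO with enzyme and 100% = substrate without enzyme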
# An asterisk follows results filed as active; i = inactive; ? = inconclusive; / = not tested or not shown. Shown are actives, neighbours in structure and some others; about 4.6% of the full set was active somewhere.
SMILES,M18AAP inhibitor,ALR inh,Rtt109 Vps75,UCH37 DUB inh,HDAC3 inh,FAS-TE inh
CCc1c(O)nc(SCC(=O)c2ccccc2)n(-c2ccccc2)c1=O,2,99*,-10,4,11,-5
Cc1cccc2c3c([nH]c12)CCN(C)C3,29*,0,1,0,-9,-3
S=c1[nH]nc(-c2ccco2)n1N=Cc1cccs1,/,/,/,7,/,/
O=C(CC1CCCCC1)c1c(O)c2ccccc2oc1=O,3,97*,/,-1,-2,-1
C/C(C=NNC(=O)Cn1cncn1)=C/c1ccc(C(C)C)cc1,/,/,/,23*,/,/
Brc1ccc(C=NN2CCN(C3c4ccccc4-c4ccccc43)CC2)s1,/,/,/,5,/,/
Cc1cc(=O)[nH]c2ccc(Cc3ccccc3)cc12,/,/,0,0,/,-2
Cc1ccn2c(NC3CCCCC3)c(-c3ccc(SC4CCCCC4)cc3)nc2c1,/,/,/,/,/,18
Cc1occc1C(=O)NCc1ccccn1,14,82*,6,0,-5,-10
COc1cc(SC#N)ccc1N=Cc1c(C)[nH]n(-c2ccc(C)cc2C)c1=O,-2,99*,10,0,4,-19
CCC(=NNc1ccc(Cl)cc1)c1cnnc(SC)n1,/,/,/,3,/,/
COc1ccc(NC2CCCN(C(=O)CCc3cccc(F)c3)C2)cc1 (stereo unspecified),8,99*,1,3,1,1
CCOc1ccc(C(C)=NNC(=O)C(OC)c2ccccc2)cc1 (stereo unspecified),/,/,/,-1,/,/
CCCn1cc(SCC(=O)NC2CCCC2)c2ccccc21,3,7,0,3,-5,-5
Cc1ccc(-n2c(N)c(C(=O)N3CCOCC3)sc2=S)cc1,13,-4,6,9,-4,-10
Cc1ccc(CN(C(=O)c2ccco2)C2CCS(=O)(=O)C2)cc1 (stereo unspecified),-1,-12,-3,-2,1,-5
O=C(CSc1nc2ccccc2[nH]1)NN=Cc1ccco1,/,/,/,5,/,/
COCCNC(=O)c1onc(CSc2ccc(C(C)C)cc2)c1C(=O)O,-5,89*,3,2,-3,-8
COc1ccc(-c2c3c(=O)n(C)c(=O)n(C)c3cn2-c2ccc(O)cc2)cc1,24,89*,-6,-49,-41,7
CC(=NNC(=O)CC1N=C(Cc2ccccc2)NNC1=O)c1ccc(Br)cc1 (stereo unspecified),/,/,/,5,/,/
CCCCN(CCCNc1ncnc2nc[nH]c12)c1ccccc1,7,93*,-7,7,8,-128
Cc1cc2nc3ccc(N(C)C)cc3nc2cc1N,/,92*,19,/,9,-9
C=CCc1c(C)nc(C)nc1N/N=C/c1ccc(N(C)C)cc1,26,99*,-1,/,2,-4
CCOC(=O)C(=NC(C)(C)C)NNc1cc(Cl)ccc1Cl,1,99*,-6,7,-1,28
C=CCOc1c(Br)cc(CNn2cn[nH]c2=S)cc1OC,17,92*,0,4,4,-7
SMILES,M18AAP inhibitor,ALR inh,Rtt109 Vps75,UCH37 DUB inh,HDAC3 inh,FAS-TE inh
COc1cc(C=NNC(=O)CNC(=O)/C=C/c2ccco2)cc(OC)c1OC,/,/,/,4,/,/
CCOc1ccccc1C(=O)N[C@H](C(=O)Nc1cc(S(=O)(=O)N(C)C)ccc1OC)C(C)C,-4,-3,3,3,1,8
O=c1ccc2cc3c4c(c2o1)CCCN4CCC3,10,-68,-187,i,-26,-45
COc1ccc(/C=C2\SC(N3CCCCC3)=NC2=O)cc1OC,2,-13,9,1,1,-2
COc1ccc(N2CCN(C(=O)C3CC(O)CN3S(=O)(=O)c3ccc([N+](=O)[O-])cc3)CC2)cc1 (stereo unspecified),5,84*,-7,6,-14,-1
C[C@H](CO)N1C[C@H](C)[C@@H](CN(C)C(=O)Nc2ccc(C(F)(F)F)cc2)Oc2c(NC(=O)Nc3ccc(C(F)(F)F)cc3)cccc2C1=O,/,1,-4,/,?,79*
Cc1ccc(C=NN=C2SCC(=O)N2CC2CC2)cc1,/,/,/,3,/,/
Cc1nnc(NC(=O)CSc2nnc(-c3ccco3)o2)s1,29*,-4,0,1,0,-4
Cc1ccc(NC2Nc3cc(C)nn3S2)c(C)c1 (stereo unspecified),9,87*,5,4,2,-5
CC(NC(=O)c1ccco1)C(c1cccs1)N1CCN(c2ccc(F)cc2)CC1 (stereo unspecified),-1,99*,6,2,-3,9
CC(C)c1ccc(NC2CCCN(C(=O)CN3C(=O)CSC3=O)C2)cc1 (stereo unspecified),5,98*,14,-1,1,-3
CCCCOc1ccc(-c2nc(SCC(N)=O)n[nH]2)cc1,-4,1,0,1,-4,-5
COc1ccc(Nc2c3c(nc4ccccc24)CCC3)c(OC)c1,-6,99*,0,7,1,-4
O=C(NN=Cc1cccs1)c1ccc2ncccc2c1,/,/,/,-2,/,/
O=C(CC=NOCc1c(Cl)cccc1Cl)Oc1ccc(Cl)cc1Cl,/,/,/,4,/,/
COc1ccc(NC(=O)CC(C)=NNC(=O)C(=O)NC2CCCCC2)c(OC)c1,/,/,/,1,/,/
CC(C)n1cnc2cc(NCc3ccco3)ccc21,-6,84*,-5,-2,-1,-7
COc1cc(/C=C(\C#N)c2nc3ccc(C)cc3[nH]2)cc([N+](=O)[O-])c1O,-1,/,/,24*,/,6
Cc1ccccc1C(=O)Nc1cccc(C(=O)NN=Cc2ccccn2)c1,/,/,/,-1,/,/
COC(=O)c1ccc(C=NN2CCN(Cc3ccc(C)cc3C)CC2)cc1,/,/,/,5,/,/
O=C1CCCCC1C(Nc1ccc(Cl)cc1)c1ccccc1 (stereo unspecified),8,98*,3,8,8,24
COc1ccc(OC)c(C=NNC(=S)NCCc2ccccc2)c1,/,/,/,-48,/,/
CC(=O)c1ccc(NC(=O)/C(=C\c2ccccc2)NC(=O)/C=C/c2ccccc2)cc1,-3,-10,2,1,-2,40
COc1ccc(CCn2c(N3CCOCC3)nc3c2c(=O)[nH]c(=O)n3C)cc1,-1,99*,-6,3,-2,-7
CCN(CC)CCNC(=O)CS(=O)Cc1nc(-c2ccc(Cl)cc2)oc1C (stereo unspecified),-3,99*,-10,1,-3,-6
COc1cccc(C=Nn2nnc3c(cnn3-c3ccccc3)c2=O)c1,/,/,/,-6,/,/
